Data on 28 molecules can be found in ChEMBL document CHEMBL1148367, “Novel azapeptide inhibitors of hepatitis C virus serine protease” (J Med Chem, 2004).

*1 amine or outer side, *2 acyl side, *3 side chain or, on linkers, in order; H or OH if unused. Where a SMILES comes first, the peptide text is derived from it. [ ]: non-standard residue; d: D form. The star is where a group is joined. NH(1S-phenylpropyl) = CC[C@H](N*)c1ccccc1; NH(1R-phenylethyl) = C[C@@H](N*)c1ccccc1; NH(1S-phenylethyl) = C[C@H](N*)c1ccccc1; X8 = O=C(N(CC(F)(F)F)N[*:1])[*:2]; Hyp = O=C(O)[C@@H]1C[C@@H](O)CN1; NHPiperonyl = c1cc2c(cc1CN*)OCO2; X12 = CCCN(N*)C(=O)NN(C)c1ccccc1; X5 = CC(C)CCN(N[*:1])C(=O)[*:2]; azaNva = CCCN(N[*:1])C(=O)[*:2]; AzaAla = CN(N[*:1])C(=O)[*:2]; X10 = CCCN(N*)C(=O)CCc1ccccc1; X3 = C[C@H](N*)c1cccc2ccccc12; X9 = CCCCCN(N[*:1])C(=O)[*:2]; NMe(benzyl) = CN(Cc1ccccc1)*; X6 = CCCN(N*)C(=S)NCc1ccccc1; X7 = CCCN(N*)C(=O)OCc1ccccc1; X1 = c1ccc2c(c1)CC[C@@H]2N*; X4 = C[C@H](N*)c1ccc(Br)cc1; X14 = C[C@H](N*)c1nnn[nH]1; X11 = C[C@H](N*)C1CCCCC1; X13 = c1ccc2c(c1)CCN2*; NHBn = c1ccc(CN*)cc1; X2 = CCCN(N*)C(N)=O; Bn = c1ccc(C*)cc1

In the first assay the target is T1, NS3 (Hepatitis C virus, UniProt A3EZJ3). Briefly: Inhibitory concentration against Hepatitis C virus NS3 serine protease. Details: species or system Hepacivirus hominis. In a few lines: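 HCV NS3 serine protease IC50 from the group's in-house protease assay, run as previously described. Each reported value is the mean of at least four determinations.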
T1 sequence (A3EZJ3 whole entry): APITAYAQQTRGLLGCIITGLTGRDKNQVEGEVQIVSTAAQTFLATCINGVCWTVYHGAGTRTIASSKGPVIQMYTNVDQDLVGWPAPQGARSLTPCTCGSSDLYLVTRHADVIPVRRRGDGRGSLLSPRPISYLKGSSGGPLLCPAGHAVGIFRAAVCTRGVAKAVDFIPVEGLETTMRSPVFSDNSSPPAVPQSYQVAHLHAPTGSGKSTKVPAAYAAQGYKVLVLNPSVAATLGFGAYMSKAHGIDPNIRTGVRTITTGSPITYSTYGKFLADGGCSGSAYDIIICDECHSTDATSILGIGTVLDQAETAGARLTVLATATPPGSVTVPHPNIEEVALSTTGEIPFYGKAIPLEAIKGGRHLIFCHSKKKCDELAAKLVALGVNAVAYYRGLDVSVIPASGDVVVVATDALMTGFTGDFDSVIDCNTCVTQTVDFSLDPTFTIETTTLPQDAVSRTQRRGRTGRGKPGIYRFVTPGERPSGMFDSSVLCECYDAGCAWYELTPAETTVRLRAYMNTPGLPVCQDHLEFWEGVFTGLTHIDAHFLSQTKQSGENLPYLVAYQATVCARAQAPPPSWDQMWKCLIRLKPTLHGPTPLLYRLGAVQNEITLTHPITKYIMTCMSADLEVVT
The molecule Ac-DDIVPC-OH showed a half-maximal inhibitory concentration (IC50) of 43 µM.

A further assay addresses T1, NS3. Briefly: Inhibitory concentration against Hepatitis C virus serine protease. Details: species or system Hepacivirus hominis.
Molecule `CC[C@H](C)[C@H](NC(=O)[C@@H](CCC(=O)O)NC(=O)[C@H](CC(=O)O)NC(C)=O)C(=O)N[C@H](C(=O)N1C[C@H](OCc2ccccc2)C[C@H]1C(=O)NN(C)C(=O)N[C@@H](C)c1ccccc1)C(C)C` (Ac-D[dE]IV[Hyp](Bn)[AzaAla]-{NH(1S-phenylethyl)}) yielded an IC50 of 0.43 µM. The same measure, in the same setting: under `CCCN(NC(=O)[C@@H]1C[C@@H](OCc2ccccc2)CN1C(=O)[C@@H](NC(=O)[C@@H](NC(=O)[C@@H](CCC(=O)O)NC(=O)[C@H](CC(=O)O)NC(C)=O)[C@@H](C)CC)C(C)C)C(=O)N(C)Cc1ccccc1` (Ac-D[dE]IV[Hyp](Bn)[azaNva]-{NMe(benzyl)}) stands 8.4 µM; under `CCC[C@@H](NC(=O)[C@@H]1C[C@@H](OCc2ccccc2)CN1C(=O)[C@@H](NC(=O)[C@@H](NC(=O)[C@@H](CCC(=O)O)NC(=O)[C@H](CC(=O)O)NC(C)=O)[C@@H](C)CC)C(C)C)C(=O)O`, 34 µM; under `CCCN(NC(=O)[C@@H]1C[C@@H](OCc2ccccc2)CN1C(=O)[C@@H](NC(=O)[C@@H](NC(=O)[C@@H](CCC(=O)O)NC(=O)[C@H](CC(=O)O)NC(C)=O)[C@@H](C)CC)C(C)C)C(N)=O` (Ac-D[dE]IV[Hyp](Bn)-X2), 17.5 µM. Still for that read-out and setting: to `CCC[C@H](NC(=O)[C@@H]1C[C@@H](OCc2ccccc2)CN1C(=O)[C@@H](NC(=O)[C@@H](NC(=O)[C@@H](CCC(=O)O)NC(=O)[C@H](CC(=O)O)NC(C)=O)[C@@H](C)CC)C(C)C)C(=O)O` belongs 0.6 µM; to `CCCN(NC(=O)[C@@H]1C[C@@H](OCc2ccccc2)CN1C(=O)[C@@H](NC(=O)[C@@H](NC(=O)[C@@H](CCC(=O)O)NC(=O)[C@H](CC(=O)O)NC(C)=O)[C@@H](C)CC)C(C)C)C(=O)CCc1ccccc1` (Ac-D[dE]IV[Hyp](Bn)-X10), 0.71 µM. The molecule `CCCN(NC(=O)[C@@H]1C[C@@H](OCc2ccccc2)CN1C(=O)[C@@H](NC(=O)[C@@H](NC(=O)[C@@H](CCC(=O)O)NC(=O)[C@H](CC(=O)O)NC(C)=O)[C@@H](C)CC)C(C)C)C(=O)N[C@H](C)c1ccccc1` (Ac-D[dE]IV[Hyp](Bn)[azaNva]-{NH(1R-phenylethyl)}) returned an IC50 of 4.3 µM. In turn, `CCCN(NC(=O)[C@@H]1C[C@@H](OCc2ccccc2)CN1C(=O)[C@@H](NC(=O)[C@@H](NC(=O)[C@@H](CCC(=O)O)NC(=O)[C@H](CC(=O)O)NC(C)=O)[C@@H](C)CC)C(C)C)C(=O)N[C@@H](CC)c1ccccc1` (Ac-D[dE]IV[Hyp](Bn)[azaNva]-{NH(1S-phenylpropyl)}) showed an IC50 of 0.44 µM. `CCCN(NC(=O)[C@@H]1C[C@@H](OCc2ccccc2)CN1C(=O)[C@@H](NC(=O)[C@@H](NC(=O)[C@@H](CCC(=O)O)NC(=O)[C@H](CC(=O)O)NC(C)=O)[C@@H](C)CC)C(C)C)C(=O)NCc1ccccc1` (Ac-D[dE]IV[Hyp](Bn)[azaNva]-NHBn) came in with an IC50 of 0.59 µM.

Molecule `CC[C@H](C)[C@H](NC(=O)[C@@H](CCC(=O)O)NC(=O)[C@H](CC(=O)O)NC(C)=O)C(=O)N[C@H](C(=O)N1C[C@H](OCc2ccccc2)C[C@H]1C(=O)NN(CC(C)C)C(=O)N[C@@H](C)c1ccccc1)C(C)C` displayed an IC50 of 2.4 µM. In the case of `CCCCCN(NC(=O)[C@@H]1C[C@@H](OCc2ccccc2)CN1C(=O)[C@@H](NC(=O)[C@@H](NC(=O)[C@@H](CCC(=O)O)NC(=O)[C@H](CC(=O)O)NC(C)=O)[C@@H](C)CC)C(C)C)C(=O)N[C@@H](C)c1ccccc1` (Ac-D[dE]IV[Hyp](Bn)[X9]-{NH(1S-phenylethyl)}), half-maximal inhibition (IC50) required 0.49 µM.

The molecule `CC[C@H](C)[C@H](NC(=O)[C@@H](CCC(=O)O)NC(=O)[C@H](CC(=O)O)NC(C)=O)C(=O)N[C@H](C(=O)N1C[C@H](OCc2ccccc2)C[C@H]1C(=O)NN(CCC(C)C)C(=O)N[C@@H](C)c1ccccc1)C(C)C` (Ac-D[dE]IV[Hyp](Bn)[X5]-{NH(1S-phenylethyl)}) returned an IC50 of 5.7 µM. `CCCN(NC(=O)[C@@H]1C[C@@H](OCc2ccccc2)CN1C(=O)[C@@H](NC(=O)[C@@H](NC(=O)[C@@H](CCC(=O)O)NC(=O)[C@H](CC(=O)O)NC(C)=O)[C@@H](C)CC)C(C)C)C(=O)OCc1ccccc1` (Ac-D[dE]IV[Hyp](Bn)-X7): half-maximal inhibition (IC50) required 0.8 µM. For `CCCN(NC(=O)[C@@H]1C[C@@H](OCc2ccccc2)CN1C(=O)[C@@H](NC(=O)[C@@H](NC(=O)[C@@H](CCC(=O)O)NC(=O)[C@H](CC(=O)O)NC(C)=O)[C@@H](C)CC)C(C)C)C(=O)N[C@@H](C)c1cccc2ccccc12` (Ac-D[dE]IV[Hyp](Bn)[azaNva]-X3), the IC50 is 0.49 µM.

On to `CC[C@H](C)[C@H](NC(=O)[C@@H](CCC(=O)O)NC(=O)[C@H](CC(=O)O)NC(C)=O)C(=O)N[C@H](C(=O)N1C[C@H](OCc2ccccc2)C[C@H]1C(=O)NN(CC)C(=O)N[C@@H](C)c1ccccc1)C(C)C`, for which the IC50 worked out at 0.085 µM.

`CCCN(NC(=O)[C@@H]1C[C@@H](OCc2ccccc2)CN1C(=O)[C@@H](NC(=O)[C@@H](NC(=O)[C@@H](CCC(=O)O)NC(=O)[C@H](CC(=O)O)NC(C)=O)[C@@H](C)CC)C(C)C)C(=O)NN(C)c1ccccc1` (Ac-D[dE]IV[Hyp](Bn)-X12): the midpoint of inhibition, the IC50, lay at 0.48 µM.

Molecule `CCCN(NC(=O)[C@@H]1C[C@@H](OCc2ccccc2)CN1C(=O)[C@@H](NC(=O)[C@@H](NC(=O)[C@@H](CCC(=O)O)NC(=O)[C@H](CC(=O)O)NC(C)=O)[C@@H](C)CC)C(C)C)C(=O)N[C@H]1CCc2ccccc21` (Ac-D[dE]IV[Hyp](Bn)[azaNva]-X1) yielded a 50% inhibitory concentration (IC50) of 0.1 µM. On the same count and under the same terms, under `CC[C@H](C)[C@H](NC(=O)[C@@H](CCC(=O)O)NC(=O)[C@H](CC(=O)O)NC(C)=O)C(=O)N[C@H](C(=O)N1C[C@H](OCc2ccccc2)C[C@H]1C(=O)NN(CC(F)(F)F)C(=O)N[C@@H](C)c1ccccc1)C(C)C` (Ac-D[dE]IV[Hyp](Bn)[X8]-{NH(1S-phenylethyl)}) stands 0.34 µM; under `CCC[C@H](NC(=O)[C@@H]1C[C@@H](OCc2ccccc2)CN1C(=O)[C@@H](NC(=O)[C@@H](NC(=O)[C@@H](CCC(=O)O)NC(=O)[C@H](CC(=O)O)NC(C)=O)[C@@H](C)CC)C(C)C)C(N)=O`, 26 µM. Turning to `CCCN(NC(=O)[C@@H]1C[C@@H](OCc2ccccc2)CN1C(=O)[C@@H](NC(=O)[C@@H](NC(=O)[C@@H](CCC(=O)O)NC(=O)[C@H](CC(=O)O)NC(C)=O)[C@@H](C)CC)C(C)C)C(=S)NCc1ccccc1` (Ac-D[dE]IV[Hyp](Bn)-X6), the IC50 was 4.2 µM. With `CCC(CC)N(NC(=O)[C@@H]1C[C@@H](OCc2ccccc2)CN1C(=O)[C@@H](NC(=O)[C@@H](NC(=O)[C@@H](CCC(=O)O)NC(=O)[C@H](CC(=O)O)NC(C)=O)[C@@H](C)CC)C(C)C)C(=O)N[C@@H](C)c1ccccc1`, the midpoint of inhibition, the IC50, lay at 4.1 µM. The molecule `CCCN(NC(=O)[C@@H]1C[C@@H](OCc2ccccc2)CN1C(=O)[C@@H](NC(=O)[C@@H](NC(=O)[C@@H](CCC(=O)O)NC(=O)[C@H](CC(=O)O)NC(C)=O)[C@@H](C)CC)C(C)C)C(=O)N[C@@H](C)c1nnn[nH]1` (Ac-D[dE]IV[Hyp](Bn)[azaNva]-X14) displayed a concentration for half-maximal inhibition (IC50) of 0.86 µM. With `CCCN(NC(=O)[C@@H]1C[C@@H](OCc2ccccc2)CN1C(=O)[C@@H](NC(=O)[C@@H](NC(=O)[C@@H](CCC(=O)O)NC(=O)[C@H](CC(=O)O)NC(C)=O)[C@@H](C)CC)C(C)C)C(=O)N[C@@H](C)c1ccc(Br)cc1` (Ac-D[dE]IV[Hyp](Bn)[azaNva]-X4), the half-maximal inhibitory concentration (IC50) amounted to 0.072 µM.

Molecule `CCCN(NC(=O)[C@@H]1C[C@@H](OCc2ccccc2)CN1C(=O)[C@@H](NC(=O)[C@@H](NC(=O)[C@@H](CCC(=O)O)NC(=O)[C@H](CC(=O)O)NC(C)=O)[C@@H](C)CC)C(C)C)C(=O)NCc1ccc2c(c1)OCO2` (Ac-D[dE]IV[Hyp](Bn)[azaNva]-NHPiperonyl) showed an IC50 of 0.5 µM. Regarding `CCCN(NC(=O)[C@@H]1C[C@@H](OCc2ccccc2)CN1C(=O)[C@@H](NC(=O)[C@@H](NC(=O)[C@@H](CCC(=O)O)NC(=O)[C@H](CC(=O)O)NC(C)=O)[C@@H](C)CC)C(C)C)C(=O)N[C@@H](C)C1CCCCC1` (Ac-D[dE]IV[Hyp](Bn)[azaNva]-X11), the IC50 amounted to 0.42 µM. For the molecule `CCCN(NC(=O)[C@@H]1C[C@@H](OCc2ccccc2)CN1C(=O)[C@@H](NC(=O)[C@@H](NC(=O)[C@@H](CCC(=O)O)NC(=O)[C@H](CC(=O)O)NC(C)=O)[C@@H](C)CC)C(C)C)C(=O)N1CCc2ccccc21` (Ac-D[dE]IV[Hyp](Bn)[azaNva]-X13), the IC50 was 4.4 µM. For `CCCCN(NC(=O)[C@@H]1C[C@@H](OCc2ccccc2)CN1C(=O)[C@@H](NC(=O)[C@@H](NC(=O)[C@@H](CCC(=O)O)NC(=O)[C@H](CC(=O)O)NC(C)=O)[C@@H](C)CC)C(C)C)C(=O)N[C@@H](C)c1ccccc1`, the IC50 was found to be 0.099 µM.
